{"source": "paper PMC4224617", "about": "(Chemistry & biology, 2014)", "key": {"[1]": {"target": "chicken egg white lysozyme (Gallus gallus, UniProt P00698)", "sequence (P00698 19-147)": "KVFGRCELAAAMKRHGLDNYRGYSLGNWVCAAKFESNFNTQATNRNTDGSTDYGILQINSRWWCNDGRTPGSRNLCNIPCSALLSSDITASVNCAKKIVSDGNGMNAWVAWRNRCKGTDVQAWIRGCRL", "assay": "EnzChek fluorescent lysozyme assay, Dixon plot", "format": "biochemical", "method_in_brief": "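Substrate: fluorescein-labelled Micrococcus lysodeikticus cells (DQ lysozyme substrate). Run according to the kit's instructions. Ki values determined for oligosaccharide test compounds.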"}, "Plu2411": {"target": "T1, Plu2411 (Photorhabdus laumondii, UniProt Q7N4D0)", "T1 sequence (Q7N4D0 1-259)": "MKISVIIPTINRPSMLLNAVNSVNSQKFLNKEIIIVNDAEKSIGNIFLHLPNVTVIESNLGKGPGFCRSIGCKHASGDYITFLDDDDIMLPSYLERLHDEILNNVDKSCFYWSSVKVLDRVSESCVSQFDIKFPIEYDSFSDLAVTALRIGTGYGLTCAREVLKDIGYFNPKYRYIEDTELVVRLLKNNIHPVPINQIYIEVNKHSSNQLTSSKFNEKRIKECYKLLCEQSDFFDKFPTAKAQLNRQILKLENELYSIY", "assay": "LC/MS product detection, GT-only reaction", "format": "biochemical", "settings": "α-UDP-GlcNAc as substrate"}}, "data": [{"molecule": "CC(=O)N[C@H]1[C@@H]2OC[C@@H](O2)[C@@H](O[C@@H]2O[C@H](CO)[C@@H](O[C@@H]3O[C@H](CO)[C@@H](O)[C@H](O)[C@H]3NC(C)=O)[C@H](O)[C@H]2NC(C)=O)[C@@H]1O", "note": "[compound 2, 2]", "values": [{"measurement": "Ki", "setting": "[1]", "result": "170 ± 130", "unit": "µM"}]}, {"molecule": "CC(=O)N[C@H]1[C@H](O[C@H]2[C@H](O)[C@@H](NC(C)=O)[C@@H]3OC[C@H]2O3)O[C@H](CO)[C@@H](O[C@@H]2O[C@H](COP(=O)(O)O)[C@@H](O)[C@H](O)[C@H]2N)[C@@H]1O", "note": "[compound 5, 5]", "values": [{"measurement": "Ki", "setting": "[1]", "result": "750 ± 410", "unit": "µM"}]}, {"molecule": "CC(=O)N[C@H]1[C@@H]2OC[C@@H](O2)[C@@H](O[C@@H]2O[C@H](CO)[C@@H](O)[C@H](O)[C@H]2NC(C)=O)[C@@H]1O", "note": "[compound 1, 1]", "values": [{"measurement": "Ki", "setting": "[1]", "result": "3590 ± 1290", "unit": "µM"}]}, {"molecule": "CC(=O)N[C@H]1[C@H](O[C@H]2[C@H](O)[C@@H](NC(C)=O)[C@@H]3OC[C@H]2O3)O[C@H](CO)[C@@H](O[C@@H]2O[C@H](CO)[C@@H](O)[C@H](O)[C@H]2N)[C@@H]1O", "note": "[compound 4, 4]", "values": [{"measurement": "Ki", "setting": "[1]", "result": "400 ± 230", "unit": "µM"}]}, {"molecule": "CC(=O)N[C@H]1[C@@H]2OC[C@@H](O2)[C@@H](O[C@@H]2O[C@H](CO)[C@@H](O[C@@H]3O[C@H](CO)[C@@H](O[C@@H]4O[C@H](CO)[C@@H](O)[C@H](O)[C@H]4NC(C)=O)[C@H](O)[C@H]3NC(C)=O)[C@H](O)[C@H]2NC(C)=O)[C@@H]1O", "note": "[compound 3, 3]", "values": [{"measurement": "Ki", "setting": "[1]", "result": "300 ± 270", "unit": "µM"}]}, {"molecule": "O=c1ccn([C@@H]2O[C@H](COP(=O)(O)OP(=O)(O)O)[C@@H](O)[C@H]2O)c(=O)[nH]1", "note": "[UDP]", "values": [{"measurement": "LC/MS product detection, GT-only reaction", "setting": "Plu2411", "result": "In the GT-only reaction, we could detect UDP and free Glc-NAc products"}]}]}
